Experiments:
[1] = tested on: Plasmodium falciparum; test: Antiplasmodial activity against late ring stage Plasmodium falciparum HB3 assessed as [3H]hypoxanthine incorporation after 24 hrs by scintillation counting; assay type: functional, organism-based
Method in brief: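 Late ring stage cultures at 0.5% parasitemia were exposed to a range of compound concentrations in hypoxanthine-free rich medium for 42 h. 0.5 µCi [3H]hypoxanthine was then added and incubation continued for 24 h. Cells were harvested on glass fiber paper and counted by scintillation. Percent inhibition of uptake versus concentration was fitted with a modified dose–response logistic equation for IC50.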

[2] = target: Plasmepsin II (Plasmodium falciparum, UniProt P46925); test: Inhibition of Plasmodium falciparum plasmepsin-2 using DABCYL-Glu-Arg-Nle-Phe-Leu-Ser-Phe-Pro-EDANS as substrate by FRET analysis
Chain of Plasmepsin II (P46925 whole entry): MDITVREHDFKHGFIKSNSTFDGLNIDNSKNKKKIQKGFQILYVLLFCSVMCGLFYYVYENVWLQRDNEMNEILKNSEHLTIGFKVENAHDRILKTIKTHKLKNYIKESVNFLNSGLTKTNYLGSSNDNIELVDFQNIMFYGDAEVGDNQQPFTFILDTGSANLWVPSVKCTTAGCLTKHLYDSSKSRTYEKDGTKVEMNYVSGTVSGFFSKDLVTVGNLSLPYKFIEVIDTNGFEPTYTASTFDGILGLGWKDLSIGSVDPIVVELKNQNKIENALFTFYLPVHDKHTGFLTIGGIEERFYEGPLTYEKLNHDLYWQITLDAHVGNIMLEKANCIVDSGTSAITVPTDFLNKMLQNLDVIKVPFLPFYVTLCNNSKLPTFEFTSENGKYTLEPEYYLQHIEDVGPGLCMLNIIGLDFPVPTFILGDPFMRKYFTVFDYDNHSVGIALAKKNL
Method in brief: (§1)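 Enzyme (plasmepsin II or cathepsin D) at 1.2 nM with 1.0 µM FRET substrate in 0.1 M sodium acetate pH 5.0, 10% glycerol, 0.01% Tween 20. Compounds were dissolved in DMSO and added before substrate, at 5.0% final DMSO. Fluorescence was read at excitation 336 nm and emission 490 nm. Triplicates.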

[3] = target: Cathepsin D (Homo sapiens, UniProt P07339); test: Inhibition of human cathepsin D using DABCYL-Glu-Arg-Nle-Phe-Leu-Ser-Phe-Pro-EDANS as substrate by FRET analysis; method in brief: as §1
Chain of Cathepsin D (P07339 65-162 limits assumed): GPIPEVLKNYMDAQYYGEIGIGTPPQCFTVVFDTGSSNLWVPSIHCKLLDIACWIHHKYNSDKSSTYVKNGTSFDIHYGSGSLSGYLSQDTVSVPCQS
Chain of Cathepsin D (P07339 169-412 limits assumed): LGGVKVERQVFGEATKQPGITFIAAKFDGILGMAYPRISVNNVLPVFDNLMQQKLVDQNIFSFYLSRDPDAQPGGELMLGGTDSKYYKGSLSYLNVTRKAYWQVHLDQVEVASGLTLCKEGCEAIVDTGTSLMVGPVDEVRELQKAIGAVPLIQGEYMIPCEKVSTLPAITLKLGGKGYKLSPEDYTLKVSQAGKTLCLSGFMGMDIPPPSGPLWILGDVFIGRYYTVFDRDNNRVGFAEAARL

[4] = tested on: Plasmodium falciparum; test: Antiplasmodial activity against late ring stage Plasmodium falciparum HB3 after 1 hr by acridine orange staining-based flow cytometric analysis; assay type: functional, organism-based; conditions: HB3, 1 h

| SMILES | IC50 [1] [µM] | IC50 [2] [µM] | IC50 [3] [µM] | IC50 [4] [µM] |
| --- | --- | --- | --- | --- |
| O=C(Cn1c(-c2ccccn2)nc2ccccc21)c1ccccc1[N+](=O)[O-] | ≥ 3 | 30.6 | 39.2 | – |
| O=C(Cn1c(-c2ccccn2)nc2ccccc21)c1cccc([N+](=O)[O-])c1 | ≥ 3 | 20.4 | 21.2 | – |
| O=C(Cn1c(-c2ccccn2)nc2ccccc21)c1ccc(O)c(O)c1 | ≥ 3 | 19.6 | 28.5 | – |
| O=C(Cn1c(-c2ccccn2)nc2ccccc21)c1ccc(Cl)cc1 | 0.7 | 21.2 | 31.9 | – |
| O=C(Cn1c(-c2ccccn2)nc2ccccc21)c1ccc([N+](=O)[O-])cc1 | 2.1 | 30.5 | 17.8 | – |
| O=C(Cn1c(-c2ccccn2)nc2ccccc21)c1ccccc1 | ≥ 3 | 10 | 39.2 | – |
| COc1ccc(OC)c(C(=O)Cn2c(-c3ccccn3)nc3ccccc32)c1 | ≤ 3 | 34 | 21.2 | – |
| O=C(Cn1c(-c2ccccn2)nc2ccccc21)c1ccc(F)cc1F | ≥ 3 | 48 | 44.5 | – |
| O=C(Cn1c(-c2ccccn2)nc2ccccc21)c1ccc(-c2ccccc2)cc1 | 0.16 | 14.7 | 2 | 0.166 |
| COc1ccc(C(=O)Cn2c(-c3ccccn3)nc3ccccc32)cc1 | ≤ 3 | 37.7 | 14.2 | – |
| O=C(Cn1c(-c2ccccn2)nc2ccccc21)c1ccc(F)cc1 | 3 | 10 | 31.9 | – |
